Bioassay records from PubChem BioAssay.
A selection: hits, their analogues and other compounds. The true share with any hit is near 2%.
PG9 Ab binder = binders of HIV-1 gp120 antibody PG9, primary screen, biochemical, TR-FRET; AID 624416, 2012; 0.43% of 360,000 active; HIV-1 gp120 / PG9 antibody interaction; TR-FRET gp120-PG9 antibody binding; inhibition, % at 6.7 µM; in the data active means inhibition above about 8.5%
Rev-erbA mod = modulators of Rev-erb alpha DNA binding, primary screen, biochemical, FITC-DNA, fluorescence polarization, uHTS. Rev-erbα–FITC-DNA binding, 90 min. 0.79% of 370,000 active. AID 1259318, 2017. activity, % at 10 µM;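 active means activity above about 14%, limit read from the data; passing the limit was not always enough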
Neddylation inh = inhibitors of cullin neddylation, primary screen, biochemical, TR-FRET, uHTS, NAE and Ubc12; NEDD8-conjugating enzyme Ubc12 (Homo sapiens) + NEDD8-activating enzyme E1 regulatory …; calls only at 25 µM; 0.58% of 360,000 active; AID 651699, 2012; in the data active means inhibition above about 36%
NR2E3 ag-1 = inhibitors of NR2E3-RetCOR corepressor binding, primary screen, NR2E3 agonist project, biochemical, TR-FRET, GST-NR2E3, biotin-RetCOR | Photoreceptor-specific nuclear receptor (Homo sapiens), Q9Y5X4 | 1536-well | inhibition of corepressor binding, % at 4.78 µM | 0.12% of 320,000 active;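 active means percent inhibition above the cutoff of mean plus 3 SD of all tested compounds, set per screening campaign, cut at about 20% in these data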
Target sequence (Q9Y5X4 whole entry, looked up): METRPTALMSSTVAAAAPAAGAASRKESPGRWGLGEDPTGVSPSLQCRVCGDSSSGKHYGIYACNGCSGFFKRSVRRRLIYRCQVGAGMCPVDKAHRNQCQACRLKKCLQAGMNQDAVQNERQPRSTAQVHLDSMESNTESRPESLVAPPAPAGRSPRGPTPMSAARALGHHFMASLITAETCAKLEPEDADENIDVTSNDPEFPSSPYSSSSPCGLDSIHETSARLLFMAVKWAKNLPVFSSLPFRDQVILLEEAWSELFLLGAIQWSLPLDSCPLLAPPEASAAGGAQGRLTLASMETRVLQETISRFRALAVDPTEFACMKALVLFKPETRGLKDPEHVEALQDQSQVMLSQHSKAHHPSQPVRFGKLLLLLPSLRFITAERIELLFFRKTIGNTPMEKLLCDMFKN
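Test system – NR2E3–RetCOR corepressor complex · Quantity – NR2E3 fusion 1.35 nM · Buffer or medium – Tris pH 7.5 · Incubation – Compound–protein incubation for 5 h at 4 °C · Technique – TR-FRET, Eu(K)-anti-GST donor, streptavidin-D2 acceptor, ex 340, em 617/671 nm · Evaluation – percent inhibition of 671/617 nm emission ratio versus biotin and DMSO controls · Plate – 1536-well format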
NR2E3 ag-2 = NR2E3 agonists in two-hybrid cells, primary screen, cell-based, luminescence, CHO-S, Gal4-NCOR/VP16-NR2E3. Photoreceptor-specific nuclear receptor (Homo sapiens), Q9Y5X4. luciferase. inhibition of corepressor binding, % at 3.98 µM. 0.35% of 360,000 active. AID 602229, 2012;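 active means inhibition above the mean of all tested compounds plus 3 SD, cut at about 70% in these data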;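 further: higher means lower luciferase signal from less NR2E3 corepressor binding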
Neddyl conf = blockade of NEDD8 conjugation to cullin – biochemical, TR-FRET, single concentration, confirmation. shares compounds with Neddylation inh. TR-FRET cullin neddylation biochemical assay. calls only at 25 µM. 13% of 1,800 active; in the data active means inhibition above about 40%;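 further: neddylation substrate is the cullin 1 ring ligase complex with SKP2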
Calls only; n = inactive; x = no result given; + = active, no number.

SMILES | PG9 Ab binder | Rev-erbA mod | Neddylation inh | NR2E3 ag-1 | NR2E3 ag-2 | Neddyl conf
COC(=O)c1[nH]c2cc(OC)ccc2c1NC(=O)c1ccc2c(c1)OCO2 | n | n | + | n | n | n
COc1ccc(Cl)cc1NC(=O)Cn1nnc(C(=O)NCc2ccc3c(c2)OCO3)c1N | n | n | + | n | n | n
O=c1c[n+]([O-])c2ccccc2n1OCc1ccccn1 | n | n | + | n | n | n
C[C@@H](O)[C@H]1C(=O)N2C(C(=O)O)=C(SC3Cn4cnc[n+]4C3)[C@H](C)[C@H]12 (stereo not given in full) | x | n | x | x | x | x
Cc1[nH]c2ccccc2c1/C=N/NC(=O)c1cccc(S(=O)(=O)Nc2ccccc2Cl)c1 | n | n | + | n | n | n
CCN(CC)C(=O)c1cccc(-c2csc(C(C)(O)c3ccccc3)n2)c1 (stereo not given) | n | n | n | x | n | x
COc1ccc(C(C)(C)C)cc1NC(=O)COC(=O)c1cc(SC)ccc1Cl | n | n | n | n | n | x
O=S1(=O)c2cccc3cccc(c23)N1CCBr | n | n | + | n | n | n
COc1cccc(NC(=O)c2cc(-c3ccco3)nc3ccccc23)c1 | n | n | + | n | n | x
COc1cc(Br)cc(/C=N/NC(=O)Cc2ccccc2)c1O | n | n | + | n | n | n
CCn1c(=O)c(CCC(=O)NCC2CCCO2)c(C)c2c(C)nn(-c3ccccc3)c21 (stereo not given) | n | n | + | n | n | n
O=C(CSc1nnc(-c2cccs2)o1)Nc1cccc2ccccc12 | x | n | x | x | x | x
O=C(c1cnn2c(C(F)(F)F)cc(-c3ccco3)nc12)N1CCCCCC1 | n | n | n | n | n | x
CCN(CC)C(=O)CC[C@@H]1CC[C@]2(CCCN(Cc3ccccn3)C2)O1 | x | n | x | x | x | x
CCCCN(CC)C(=O)c1cc2c(=O)n3cccc(C)c3nc2s1 | n | n | + | n | n | x
Cc1cccn2c(=O)c3cc(C(=O)N4CC(C)CC(C)C4)sc3nc12 (stereo not given) | n | n | x | n | n | x
Cc1nnn(-c2nonc2N)c1C(=O)N/N=C/c1cccc2ccccc12 | n | n | + | n | n | n
CCc1cc(=O)oc2c(C)c(OCC(=O)N3CCC(C(=O)O)CC3)ccc12 | n | n | + | n | n | +
CC(=O)Cc1nsc(NC(=O)c2c(-c3ccccc3Cl)noc2C)n1 | n | n | n | n | n | x
Cc1ccc(-n2c(SCC(=O)Nc3ccc(OCc4ccccc4)cc3)nnc2-c2cnccn2)cc1 | x | n | x | x | x | x
CC/C(=N\Nc1ccc([N+](=O)[O-])cc1[N+](=O)[O-])c1ccc(O)cc1 | n | n | n | n | n | x
O=C(N[C@H](C(=O)N1CCC[C@H]1C(=O)NCCc1ccccc1Cl)c1ccccc1)C1CC1 | n | n | x | x | x | x
CCN(CC(=O)Nc1ccc(NC(C)=O)cc1)C(=O)/C=C/c1cn(-c2ccccc2)nc1-c1cccs1 | n | n | + | n | n | x
Cc1cccc(NC(=O)Cn2nc(-c3ccco3)ccc2=O)c1C | n | n | + | n | n | x
CN(C)/C=N/c1ncc(C(=O)c2ccccc2)s1 | n | n | n | n | n | x
SMILES | PG9 Ab binder | Rev-erbA mod | Neddylation inh | NR2E3 ag-1 | NR2E3 ag-2 | Neddyl conf
CC(C)(C)n1nnnc1SCC(=O)Nc1nn(-c2ccccc2)nc1C(N)=O | n | n | + | n | n | n
COC(=O)C1=C(C)N(C)C(=NCc2ccccc2C(F)(F)F)NC1c1ccc(Cl)cc1 (stereo not given) | n | n | x | x | x | x
CN(C)C(=O)c1ccc2c3c(cccc13)CC2 | n | n | n | n | n | x
Cc1c(OC(C)C(=O)NCCN2CCOCC2)ccc2c3c(c(=O)oc12)CCCC3 (stereo not given) | n | n | + | n | n | x
COc1ccccc1-c1noc(-c2cccnc2)n1 | n | n | n | n | n | x
CSc1cc(-c2ccccc2)[nH]c(=O)c1C#N | n | n | n | n | n | x
